The text below walks through data of PubChem BioAssay AID540295 (The Scripps Research Institute Molecular Screening Center, 2011).

Hit rate of the full screen: of about 360,000 compounds, about 1,700 (0.47%) were called active. The list comes from a sample in which actives are over-represented; it also holds similar structures and randomly drawn compounds. A number with no mark means an inactive call.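 The calls were made as follows: active = inhibition above its plate's cutoff, the mean of tested wells on that plate plus 3 SD (cut at about 29% in these data); inactive = the rest.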

Melanocortin receptor 4 (Homo sapiens), sequence (P32245 whole entry, looked up): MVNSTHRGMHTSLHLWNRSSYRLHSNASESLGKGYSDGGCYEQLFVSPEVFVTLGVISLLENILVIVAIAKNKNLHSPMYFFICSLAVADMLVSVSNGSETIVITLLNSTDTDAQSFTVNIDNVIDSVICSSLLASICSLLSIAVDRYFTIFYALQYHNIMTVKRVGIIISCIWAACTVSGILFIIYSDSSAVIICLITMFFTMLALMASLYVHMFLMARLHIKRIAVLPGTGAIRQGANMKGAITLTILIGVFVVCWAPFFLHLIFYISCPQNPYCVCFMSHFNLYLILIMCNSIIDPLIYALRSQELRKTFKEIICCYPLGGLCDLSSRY

In this assay the target is Melanocortin receptor 4 (Homo sapiens) (UniProt P32245). In words: blockers of MC4R Gs-cAMP response – cell-based, TR-FRET, antagonist arm of biased-ligand search, primary screen (AID 540295).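 Also: 0% = Melanotan II alone and 100% = Melanotan II plus saturating MCL0020.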 The conditions noted are these: MC4R-expressing cells, MTII-stimulated cAMP, LANCE TR-FRET; at 6.5 µM; stronger effect = higher value. In short, it runs like this:
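Test system: U2OS cells stably expressing human melanocortin 4 receptor (MC4R); also added: Melanotan II challenge; compound: 6.5 µM single dose; timing: 30-min compound preincubation, 1-h Melanotan II challenge, 1-h detection, room temperature; signal: Eu-cAMP/anti-cAMP TR-FRET, emission 671 nm; repeats: one well per compound, no replicates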
In general, inhibition refers to the change of the read-out against control, counted positive when it falls. Consider `COc1ccc(CCNC(=O)CN2C(=O)COc3ccc(S(=O)(=O)N4CCCC4)cc32)cc1OC`, for which the inhibition is 3.63%.

Consider `Cc1ccc(NC(=O)COC(=O)CNC(=O)c2ccc(Cl)cc2Cl)cc1S(=O)(=O)N1CCOCC1`, for which the inhibition is 31.4% (active).

Take `O=C(COC(=O)/C=C/c1cn(-c2ccccc2)nc1-c1cccnc1)Nc1ccc(Cl)cc1Cl`: the inhibition is 11.1%.

With `CC(C(=O)O)n1cnc2sc3c(c2c1=O)CCCC3` (configuration not stated), the inhibition is -7.65%.

As for `COc1ccc(OC)c(S(=O)(=O)Nc2c(C)nn(C)c2C)c1`, the inhibition is -0.88%.

On to `S=C(NC1CCCCC1)NN1CCOCC1`, for which the inhibition was 7.17%.

For the compound `CCN(CC(=O)NCCCN1CCOCC1)S(=O)(=O)c1cc(Cl)ccc1Cl`, the inhibition was 30.2% (active).

With `C=CC(=O)OCCOCCOCCOCCOC(=O)C=C`, the inhibition is -0.74%.

Regarding `CC(C)Oc1c(Br)cc(Br)cc1/C=N/NC(N)=S`, the inhibition is 31.4% (active).

As for `O=C(CSc1nc2ccccc2c(=O)[nH]1)Nc1nc(-c2ccc(Br)cc2)cs1`, the inhibition is 10%.

As to `COc1ccc(NS(=O)(=O)c2ccc(N3CCOCC3)c(NC(=O)/C=C/C(=O)O)c2)cc1`, the inhibition was 0.91%.

Turning to `Cc1ccc(NC(=O)CCNC(=O)c2ccc([N+](=O)[O-])cc2)cc1S(=O)(=O)N1CCOCC1`, the inhibition is -2.86%.

As to `CN(CC(=O)NCCc1ccccn1)S(=O)(=O)c1ccc(Cl)cc1`, the inhibition is 30.3% (active).

`O=C(CN1CCCSc2ccccc21)N1CCN(S(=O)(=O)c2cccc(F)c2)CC1`: the inhibition was 5.01%.

For the compound `CCOc1ccccc1Oc1cn[nH]c1-c1ccc(OC)cc1O`, the inhibition is 2.19%.

Regarding `COC(=O)c1c(NC(=O)CCN2CCOCC2)sc2c1CCCC2`, the inhibition was -12.7%.

On to `COC(=O)c1ccccc1NC(=O)Cc1ccccc1OC`, for which the inhibition was 18.4%.

As to `CCOc1ccc(N(C(=O)c2snc(C(N)=O)c2N)C(C(=O)NCC2CCCO2)c2c[nH]c3ccccc23)cc1` (configuration not stated), the inhibition was 12.3%.

Turning to `CCOCCCNC(=O)c1cc2c(=O)n3ccccc3nc2s1`, the inhibition is -4.33%.

For the compound `O=C(Nc1ccc2ccccc2c1[N+](=O)[O-])c1ccccc1`, the inhibition is -1.17%.

In the case of `CC(=O)NC12CC3CC(C1)CC(C(=O)N1CCN(C(=O)c4ccco4)CC1)(C3)C2`, the inhibition is -0.56%.

As to `CCc1ccc2oc(=O)cc(CN3CCCCC3C)c2c1` (configuration not stated), the inhibition was 10.6%.

As to `O=C(CCNC(=O)c1ccc([N+](=O)[O-])cc1)Nc1ccccc1N1CCOCC1`, the inhibition is 17.3%.

In the case of `COc1ccccc1N(CC(=O)N/N=C(\C)c1ccccc1O)S(=O)(=O)c1ccc(C)cc1`, the inhibition was 33.9% (active).

As to `COC(=O)COc1ccc2c(=O)c(Oc3ccccc3Br)coc2c1`, the inhibition is 11%.

Regarding `O=C(NCCc1c[nH]c2ccccc12)c1cccc(Br)c1`, the inhibition is 31.5% (active).

Turning to `COc1ccc2oc(=O)cc(CN3CCOCC3)c2c1`, the inhibition is 5.75%.

With `COc1ccc(CCNC(=O)c2c(C)nn(-c3ccccc3)c2Cl)cc1`, the inhibition was 13.4%.

On to `COc1ccc(CCN=C2SCC(=O)N2C)cc1OC`, for which the inhibition is 10.4%.

On to `COc1ccc(CCNC(=O)COC(=O)c2cnc(Cl)c(Cl)c2)cc1`, for which the inhibition was 39.7% (active).

Turning to `CCCCOC(=O)CNc1nnc(SCC(=O)OCC)[nH]c1=O`, the inhibition is 60.6% (active).

In the case of `O=C(CSc1c2c(nc3ccc(Cl)cc13)CCCC2)NCc1ccco1`, the inhibition was 11.1%.

Consider `CCCC(NC(=O)c1ccccc1)c1nc2ccccc2n1Cc1ccc(C(=O)OC)o1` (configuration not stated), for which the inhibition is -3.45%.

`CCC1CCCCN1CCCNC(=O)c1cc2c(Cl)nc3ccccc3c2s1` (configuration not stated): the inhibition was -9.04%.

Consider `O=C(CN1CCCC1)Nc1sc2c(c1C(=O)Nc1ccccc1)CCCC2`, for which the inhibition was -1.77%.

`COc1ccc(CCNC(=O)c2cnc(Cl)c(Cl)c2)cc1`: the inhibition was 29.6% (active).

In the case of `Cc1ccc(OCC(=O)Nc2ccc(NC(=O)c3cccs3)cc2)c(C)c1`, the inhibition was 29.7% (active).

Consider `O=[N+]([O-])c1ccc(Oc2ccc(F)cc2Br)c2ccncc12`, for which the inhibition was 2.28%.

As for `O=C(Nc1ccccc1C(=O)N1CCCCCC1)c1ccccc1Cl`, the inhibition was 2.65%.

`COc1cccc(NC(=O)c2ccccc2N(Cc2ccccc2)S(C)(=O)=O)c1`: the inhibition was 4.09%.

As for `O=NN(CCCl)C(=O)NCCc1cccc[n+]1[O-]`, the inhibition was 7.72%.

On to `O=C(COC(=O)CSc1ccccc1)Nc1ccc(F)cc1F`, for which the inhibition was 9.52%.

With `CC(CC(=O)C1C(C)C=CCC1(C)C)NNC(N)=O` (configuration not stated), the inhibition was 0.06%.

As to `CCCC/C(C)=N/NC(=O)NC1CCCCC1`, the inhibition was 6.08%.

`Cc1cc(=O)oc2c3c(cc(OCC(=O)NCC(O)c4ccccc4)c12)OC(C)(C)CC3` (configuration not stated): the inhibition is 14.2%.

For the compound `CC1(C(=O)N/N=C/c2cc3c(cc2Br)OCO3)CC1(Br)Br` (configuration not stated), the inhibition was 19.5%.

On to `CCc1c(C)[nH]c(=S)c(C#N)c1C`, for which the inhibition is 14.3%.

With `Cc1ccccc1SCC(=O)OCC(=O)N1CC(=O)Nc2ccccc21`, the inhibition is 0.86%.

For `CSc1ncnc2c1ncn2CCCNCC(C)c1ccccc1` (configuration not stated), the inhibition is 0.11%.

As to `O=C(CCCOc1ccccc1)NCc1ccco1`, the inhibition is 2.67%.

Consider `CCOc1ncccc1C(=O)NCCc1ccc(OC)cc1`, for which the inhibition was -0.79%.

As to `O=C(CN1CCCSc2ccccc21)N1CCN(S(=O)(=O)c2ccccc2)CC1`, the inhibition was 5.29%.

Regarding `CCn1c2ccccc2c2cc(NC(=O)C/C(C)=N/NC(=O)c3ccccc3N)ccc21`, the inhibition is 28.8% (active).

For `C=Cn1c(C(=O)O)ccc1-c1ccc(OC)cc1`, the inhibition is 28.8% (active).

Take `CCCCOc1ccc(C(=O)N/C(=C/C=C/c2ccccc2)C(=O)N2CCOCC2)cc1`: the inhibition was 3.43%.

Regarding `CC1=NN(C(C)C)C(=O)C1`, the inhibition was 6.17%.

For `CC1(C)CC(N2CCN(C(c3ccccc3)c3ccccc3)CC2)=CC(=[N+]2CCCCC2)C1`, the inhibition is 5.45%.
